ROMK primary: modulators of human ROMK potassium channel; 2% of 130,000 active; Tet-inducible ROMK, thallium flux fluorescence; actives lie on both sides; B-score at 10 µM; AID 1918; P48048;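 active means signal ratio slope over the read window, or its plate-corrected B-score, at least 3 SD from the plate mean, either direction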;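 further: B-score of the F/F0 ratio slope over 7 to 12 s after thallium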
Target sequence (P48048 whole entry, looked up): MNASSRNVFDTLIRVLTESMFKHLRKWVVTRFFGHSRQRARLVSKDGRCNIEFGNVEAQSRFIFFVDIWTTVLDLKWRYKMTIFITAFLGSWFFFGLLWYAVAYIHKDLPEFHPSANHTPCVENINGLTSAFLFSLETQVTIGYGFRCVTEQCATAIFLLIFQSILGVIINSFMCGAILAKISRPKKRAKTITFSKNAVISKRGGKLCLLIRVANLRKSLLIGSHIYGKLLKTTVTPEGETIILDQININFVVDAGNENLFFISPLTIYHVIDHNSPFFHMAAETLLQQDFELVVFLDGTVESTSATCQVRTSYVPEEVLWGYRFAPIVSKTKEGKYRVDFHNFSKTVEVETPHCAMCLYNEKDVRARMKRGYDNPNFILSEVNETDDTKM
Autophagy HCS: modulators of autophagy. MEF GFP-LC3 puncta imaging; test concentration mostly 10 µM. calls only at 10 µM (by protocol). 0.98% of 190,000 active. AID 463193;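 active means percentage of spot-positive cells more than 3 SD above its plate mean, without a fluorescence outlier flag or 80% toxicity; inconclusive means no clear call, values can overlap the other calls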;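 further: spot-positive cell cutoff set from DMSO-treated cells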
DTT redox prof: compounds producing H2O2 with reducing agent – biochemical, NIH compound library profiling, artefact control for MLSCN library redox annotation, primary screen. activation, % at 10 µM. AID 878. DTT-dependent redox cycling H2O2, phenol red/HRP absorbance; 100% = 100 µM peroxide control, 0% = buffer. 0.03% of 200,000 active;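 active means activation of at least 50% relative to the plate's high and low controls in the primary single-dose screen; inactive means activation below 50%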;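 further: compound incubated with DTT at 0.8 mM final as the reducing agent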
Cl transport mod: modulators of human KCC2 chloride dependent transport; KCC2 cells, thallium flux FluoZin-2 fluorescence; B-score of Tl+ flux slope (higher = more flux/activation; lower = inhibition) at 10 µM; 2.2% of 190,000 active; AID 1456;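 active means thallium flux slope and its plate-corrected score both differing from the plate sample mean at a set confidence after two filtering rounds, in either direction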;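 further: slope of fluorescence scaled to starting intensity during 10 to 20 s after thallium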
Dynein cargo inh: blocks dynein driven cargo transport along microtubules; 3617.4 mouse cells, GR-EGFP nuclear translocation imaging; test concentration mostly 20 µM; stimulated with dexamethasone, 1 µM; stronger effect = lower value; z-score, hits read low; 0.47% of 220,000 active; AID 1381;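 active means plate z-score of nuclear minus cytoplasmic receptor signal below a set negative limit, without overly bright fluorescence or cell loss, cut at about -3.5 in these data, passing the limit was not always enough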;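 further: z-score of nuclear minus cytoplasmic ring GR-EGFP intensity difference per well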
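Buffer or medium: tet-free, stripped-serum medium; reagent: dexamethasone at 1.0 µM final, 30 min; incubation: 48 h induction, 1 h compound, 30 min dex at 37 °C; measured by: formaldehyde fixation, Hoechst nuclear stain, 10x automated fluorescence imaging; read-out: nuclear-to-cytoplasmic GR-EGFP distribution per well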
Starred values were filed as active, the others as inactive; i = inactive; ? = inconclusive; / = no result shown; + = active, no number. A selection: hits, their analogues and other compounds. The true share with any hit is near 4.1%.

SMILES	ROMK primary	Autophagy HCS	DTT redox prof	Cl transport mod	Dynein cargo inh
CC(C)(C)c1ccc(OCC(O)CN(CCO)CC(O)Cn2ccc3ccccc32)cc1 (stereo unspecified)	/	i	0.5	-0.0458	-1.15
Nc1c(C(=O)NC23CC4CC(CC(C4)C2)C3)sc2nc3c(c(C(F)(F)F)c12)CCC3	/	+	3.2	/	0.0605
CCN(CC)CCCNC(=O)c1sc2nc(-c3ccc(F)cc3)cn2c1C	/	+	0.0	-0.0646	0.772
Cc1ccc(C(=O)N2CCCC(C(=O)c3ccc(Oc4ccccc4)cc3)C2)cn1 (stereo unspecified)	-1.15	i	-0.8	-1.87	-0.805
CCOC(=O)c1c(CNCCN(CC)CC)n(C)c2cc(Br)c(OC)cc12	-2.18	i	0.0	-3.01*	1.88
Cn1c(=O)[nH]c(=O)c2c1nc(N1CCOCC1)n2CCSc1nnnn1-c1ccccc1	0.33	/	/	-0.0422	1.03
CCOc1c(Nc2ccc(C(C)C)cc2)c(=O)c1=O	0.0144	/	/	-0.72	0.816
COc1ccc(S(=O)(=O)Nc2cc(Sc3ncn[nH]3)c(O)c3ccccc23)cc1	-6.27*	i	1.3	-1.61	-4.47*
CCOC(=O)c1cc2c(=O)[nH]ccc2nc1C(F)(F)F	/	/	/	-0.117	-0.248
CC(C)C(=O)OC1CCS(=O)(=O)c2sccc21 (stereo unspecified)	1.98	i	-0.6	1.68	-0.379
Cc1ccc(-c2csc(NC(=O)c3ccc4c(=O)n5c(nc4c3)CCCCC5)n2)cc1	/	i	0.1	-0.0487	-0.791
Cc1ccccc1N=Nc1c(C)[nH]n(-c2ccccc2)c1=O	0.442	i	0.3	0.9	-0.31
Cc1ccc(NC(=O)C(=O)NN=C2CCCC2)cc1C	0.867	i	-1.1	0.047	-0.983
Cc1cnc(CN2CCCC(C(=O)c3ccc4c5c(cccc35)CC4)C2)[nH]1 (stereo unspecified)	0.256	+	0.1	-0.162	1.31
O=C(COC(=O)Cc1ccccc1F)Nc1ccc(F)cc1F	/	i	-0.1	0.4	-0.703
Cc1cc(-c2nnc(CCC(=O)N(C)Cc3cccc4ccccc34)o2)no1	-0.403	i	-0.3	-1.5	0.492
COc1ccccc1C(=O)C1CCCN(Cc2cn[nH]c2C2CCCCC2)C1 (stereo unspecified)	-1.5	i	-1.2	0.711	-0.394
O=c1c2cc(F)ccc2[nH]c(=S)n1CCCN1CCOCC1	/	i	-4.3	6.44*	-0.644
COCCNS(=O)(=O)c1cc(C)c(C)cc1C	-0.649	i	-1.0	0.968	0.923
NC(=O)SCC(=O)Nc1ccc(Cl)cc1	/	i	0.2	0.8	0.0818
NC(=O)C1CCN(C(=O)c2ccc3c(=O)n(Cc4ccco4)c(SCC(=O)c4ccccc4)nc3c2)CC1	0.018	i	0.0	0.33	0.467
Cc1cc(/C=C2\SC(=S)NC2=O)c(C)n1C	/	i	0.7	/	-0.358
Cc1ccc(NC(=O)Nc2ccno2)cc1	/	/	/	-0.924	-0.166
COC(=O)c1sc(NC(=S)NC(=O)c2ccccc2Cl)nc1C	/	i	0.6	50.4*	2.22
O=C(NC1CCCCC1)C(c1ccc(Cl)cc1)N(C(=O)c1ccccn1)c1cccnc1 (stereo unspecified)	-0.222	i	-0.4	/	-0.419
SMILES	ROMK primary	Autophagy HCS	DTT redox prof	Cl transport mod	Dynein cargo inh
Cc1c(Cl)cccc1NC(=O)COC(=O)c1c2c(nc3ccccc13)CCN(Cc1ccccc1)C2	-1.19	+	0.0	0.939	-0.114
Cc1ccc2nc(NC(=O)CCNS(=O)(=O)c3ccc(Br)s3)sc2c1	/	+	-1.1	-0.00868	0.112
Cc1cc(NC(c2ccc(Cl)cc2)c2ccc3cccnc3c2O)no1 (stereo unspecified)	0.785	+	-0.2	/	0.841
COc1ccc(N2CCCC2=N)c(OC)c1	/	/	/	0.495	1.43
CC(C)c1ccccc1NC(=O)COC(=O)c1c2c(nc3ccccc13)CCN(Cc1ccccc1)C2	/	+	-0.6	-1.19	-0.3
COc1ccc(-c2nnc(Nc3nc4c(OC)cccc4s3)o2)cc1	/	i	2.4	9.51*	0.651
CCSc1nnc(NC(=O)NC(C)(C(F)(F)F)C(F)(F)F)s1	-0.878	i	1.6	0.329	1.15
COC(=O)c1[nH]c2c(c1C)C(=O)CC(c1cccs1)C2 (stereo unspecified)	/	+	0.0	1.2	2.07
CCN(CC)c1cc(C)c(C#N)c2nc3ccccc3n12	/	/	/	-0.115	0.998
C=CCn1cnc2c(c1=O)c1nc3ccccc3nc1n2/N=C/c1cc(OC)c(OC)c(OC)c1	0.663	+	0.5	-1.03	2.77
Cc1cc(C)n(-c2nc3ccccc3c(=O)n2OCc2ccc(F)cc2)n1	-0.802	i	2.6	-0.826	-0.0746
Nc1ccc2c(c1)COC2=O	0.546	i	-0.2	-0.0649	0.027
Cc1cc(N2CCN(C)CC2)nc2ccc(NC(=S)NCCN3CCc4ccccc4C3)cc12	-0.77	+	-2.2	-0.325	1.68
COc1ccc(S(=O)(=O)n2ccc(-c3ccc4c(c3)CCC(C)(C)O4)n2)cc1	/	/	/	-0.648	0.592
CCC1CCCCN1C(=S)NC(=O)c1ccc([N+](=O)[O-])cc1 (stereo unspecified)	/	i	0.6	45.6*	-0.167
Cc1c(C(=O)O)cccc1-c1ccc(/C=C2/NC(=O)N(c3ccccc3)C2=O)o1	0.272	i	-1.1	-0.856	-1.16
CCOC(=O)c1c2ccc(OCC(=O)N/N=C/c3ccc(C)cc3)cc2n2ccccc12	/	+	-5.4	/	-1.8
COc1ccc(CNCCc2ccccc2)cc1OCC(N)=O	/	i	1.6	/	-0.241
CCN1c2ccccc2NC2C1C(C(C)=O)C(=O)N2c1ccc(Cl)cc1 (stereo unspecified)	-0.534	+	-0.1	/	-1.11
Cc1c(N2C(=O)/C(=C/C3CC=CCC3)SC2=S)c(=O)n(-c2ccccc2)n1C (stereo unspecified)	/	/	/	0.021	-0.678
O=C(O)c1ccccc1-c1ccccc1C(=O)Nc1cccc(O)c1	-0.357	i	-0.4	0.0331	-0.532
CC(CSc1nnnn1-c1ccccc1)Cn1c(N2CCCC2)nc2c1c(=O)[nH]c(=O)n2C (stereo unspecified)	0.0936	+	-0.9	-0.586	-0.298
CC(C)C(c1nnnn1Cc1cccs1)N1CCN(C(=O)c2ccco2)CC1 (stereo unspecified)	0.378	i	0.2	0.584	-1.03
COc1cccc(C2CC(c3c(F)cccc3Cl)n3nc(N)nc3N2)c1 (stereo unspecified)	1.28	+	0.9	0.0373	-0.512
Cc1c2ccccc2nc2c(F)c(NC(C)C)c(F)c(F)c12	/	+	-0.3	1.28	-3.22
Cc1ccc(S(=O)(=O)NCCCNC(=O)N2CCOCC2)cc1	/	+	0.4	-0.487	1.55
COc1ccc(CCN2C(=O)CS/C2=N/NC(=O)c2ccccc2F)cc1OC	0.781	i	3.6	-0.647	0.418

Source: PubChem BioAssay (several laboratories)
